Measurements taken from ChEMBL document CHEMBL1152556, “Omega-conotoxin GVIA mimetics based on an anthranilamide core: effect of variation in ammonium side chain lengths and incorporation of fluorine” (Bioorg Med Chem, 2009).

Target: Voltage-dependent N-type calcium channel subunit alpha-1B (Rattus norvegicus, UniProt Q02294)
Test: Displacement of [125I]GVIA from Cav2.2 channel in rat brain by scintillation counting
Type: tissue-based
Details: not given; call rule not given here
Outline: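 Radioligand displacement run in triplicate at room temperature on crude rat brain membrane (8 lg per well, added last) with 125I-GVIA tracer. Buffer: 20 mM HEPES, 75 mM NaCl, 0.2 mM EDTA, 0.2 mM EGTA, leupeptin, aprotinin, 0.1% BSA, pH 7.4. Shaken 1 h, then filtered on PEI-soaked glass fibre and washed with HEPES/125 mM NaCl, pH 7.4. Filter-bound counts read.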

Voltage-dependent N-type calcium channel subunit alpha-1B, sequence (Q02294 whole entry): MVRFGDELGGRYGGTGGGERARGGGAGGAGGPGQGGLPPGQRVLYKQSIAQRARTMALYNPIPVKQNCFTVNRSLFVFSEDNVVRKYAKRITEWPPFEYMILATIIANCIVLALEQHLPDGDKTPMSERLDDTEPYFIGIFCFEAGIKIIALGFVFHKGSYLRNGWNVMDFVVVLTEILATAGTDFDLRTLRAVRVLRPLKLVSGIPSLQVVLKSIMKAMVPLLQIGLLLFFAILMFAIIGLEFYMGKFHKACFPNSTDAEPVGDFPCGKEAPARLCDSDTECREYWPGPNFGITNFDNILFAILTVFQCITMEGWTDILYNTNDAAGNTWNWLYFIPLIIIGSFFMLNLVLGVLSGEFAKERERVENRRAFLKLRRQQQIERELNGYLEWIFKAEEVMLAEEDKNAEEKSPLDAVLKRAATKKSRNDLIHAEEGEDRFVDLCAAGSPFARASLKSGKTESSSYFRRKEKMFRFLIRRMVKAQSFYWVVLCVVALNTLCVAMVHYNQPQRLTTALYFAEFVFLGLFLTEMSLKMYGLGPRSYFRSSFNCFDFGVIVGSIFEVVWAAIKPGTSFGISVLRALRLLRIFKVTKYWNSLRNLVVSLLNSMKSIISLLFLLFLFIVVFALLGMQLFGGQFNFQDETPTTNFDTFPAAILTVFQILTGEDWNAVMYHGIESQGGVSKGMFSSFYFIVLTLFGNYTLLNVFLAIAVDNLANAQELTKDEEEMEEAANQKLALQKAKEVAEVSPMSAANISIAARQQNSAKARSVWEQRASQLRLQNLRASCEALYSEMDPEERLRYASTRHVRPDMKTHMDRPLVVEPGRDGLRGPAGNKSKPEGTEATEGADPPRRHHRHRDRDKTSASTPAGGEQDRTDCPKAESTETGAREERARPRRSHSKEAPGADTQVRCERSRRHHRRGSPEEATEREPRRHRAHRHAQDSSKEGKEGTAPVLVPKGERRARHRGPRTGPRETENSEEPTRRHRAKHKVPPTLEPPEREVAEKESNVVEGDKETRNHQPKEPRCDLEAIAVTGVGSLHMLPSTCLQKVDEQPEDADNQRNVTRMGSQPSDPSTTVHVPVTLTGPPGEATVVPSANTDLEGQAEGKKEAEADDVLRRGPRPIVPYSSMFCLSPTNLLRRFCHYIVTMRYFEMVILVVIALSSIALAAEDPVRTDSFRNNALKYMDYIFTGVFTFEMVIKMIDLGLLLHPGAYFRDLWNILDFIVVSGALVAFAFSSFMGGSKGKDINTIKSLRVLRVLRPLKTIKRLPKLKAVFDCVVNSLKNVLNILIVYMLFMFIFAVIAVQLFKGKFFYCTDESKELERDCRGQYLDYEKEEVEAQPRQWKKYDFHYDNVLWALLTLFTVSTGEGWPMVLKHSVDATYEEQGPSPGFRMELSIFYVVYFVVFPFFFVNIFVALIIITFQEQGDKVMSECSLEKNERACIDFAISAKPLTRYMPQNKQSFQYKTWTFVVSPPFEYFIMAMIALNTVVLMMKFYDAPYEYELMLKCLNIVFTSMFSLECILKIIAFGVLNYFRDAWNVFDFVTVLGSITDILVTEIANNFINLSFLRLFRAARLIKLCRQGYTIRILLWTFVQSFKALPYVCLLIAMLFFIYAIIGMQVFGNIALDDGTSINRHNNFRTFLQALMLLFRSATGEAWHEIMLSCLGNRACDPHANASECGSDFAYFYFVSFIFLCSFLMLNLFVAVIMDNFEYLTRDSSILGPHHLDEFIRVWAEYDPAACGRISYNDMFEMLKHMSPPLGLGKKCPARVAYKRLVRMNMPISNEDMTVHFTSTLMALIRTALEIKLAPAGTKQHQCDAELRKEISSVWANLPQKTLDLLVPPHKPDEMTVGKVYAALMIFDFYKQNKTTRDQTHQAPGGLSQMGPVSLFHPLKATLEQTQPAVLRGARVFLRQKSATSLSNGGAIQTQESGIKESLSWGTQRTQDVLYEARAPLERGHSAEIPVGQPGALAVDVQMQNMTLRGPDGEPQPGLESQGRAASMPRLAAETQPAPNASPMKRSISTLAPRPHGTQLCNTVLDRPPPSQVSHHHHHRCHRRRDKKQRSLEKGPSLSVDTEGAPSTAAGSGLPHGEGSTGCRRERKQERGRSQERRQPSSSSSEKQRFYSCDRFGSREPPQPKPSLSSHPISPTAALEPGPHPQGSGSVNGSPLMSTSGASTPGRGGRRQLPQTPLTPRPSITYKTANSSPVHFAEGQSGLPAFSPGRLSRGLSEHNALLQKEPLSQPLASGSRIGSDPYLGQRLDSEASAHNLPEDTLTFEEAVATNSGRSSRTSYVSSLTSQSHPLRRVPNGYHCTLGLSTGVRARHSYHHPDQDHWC

Row | SMILES | EC50
1 | NCCCCCCCC(=O)Nc1ccc(OCCCN)cc1C(=O)Nc1ccc(Oc2ccc(F)cc2)cc1 | Not Active
2 | NCCCCCCCC(=O)Nc1ccc(OCCCN)cc1C(=O)Nc1ccc(Oc2ccc(O)cc2)cc1 | Not Active

Same assay, conditions: read-out: EC50

Row | SMILES | EC50
3 | NCCCCCC(=O)Nc1ccc(OCCCCN)cc1C(=O)Nc1ccc(Oc2ccccc2)cc1 | 99 µM
4 | NCCCCCCCC(=O)Nc1ccc(OCCCN)cc1C(=O)Nc1ccc(Oc2ccccc2)cc1 | 72 µM
5 | NCCCCCC(=O)Nc1ccc(OCCCN)cc1C(=O)Nc1ccc(Oc2ccccc2)cc1 | 107 µM
6 | NC(N)=NCCCCCCCC(=O)Nc1ccc(OCCCCN=C(N)N)cc1C(=O)Nc1ccc(Oc2ccccc2)cc1 | 15 µM
7 | NCCCCC(=O)Nc1ccc(OCCCN)cc1C(=O)Nc1ccc(Oc2ccccc2)cc1 | 77 µM
8 | NC(N)=NCCCCCC(=O)Nc1ccc(OCCCN=C(N)N)cc1C(=O)Nc1ccc(Oc2ccccc2)cc1 | 16 µM
9 | NC(N)=NCCCCC(=O)Nc1ccc(OCCCN=C(N)N)cc1C(=O)Nc1ccc(Oc2ccccc2)cc1 | 116 µM
10 | NC(N)=NCCCCCCCC(=O)Nc1ccc(OCCCN=C(N)N)cc1C(=O)Nc1ccc(Oc2ccc(O)cc2)cc1 | 16 µM
11 | NC(N)=NCCCCCCCC(=O)Nc1ccc(OCCCN=C(N)N)cc1C(=O)Nc1ccc(Oc2ccc(F)cc2)cc1 | 6 µM
12 | NC(N)=NCCCCCCCC(=O)Nc1ccc(OCCCN=C(N)N)cc1C(=O)Nc1ccc(Oc2ccccc2)cc1 | 13 µM
13 | NC(N)=NCCCCCC(=O)Nc1ccc(OCCCCN=C(N)N)cc1C(=O)Nc1ccc(Oc2ccccc2)cc1 | 17 µM
14 | NCCCCCCCC(=O)Nc1ccc(OCCCCN)cc1C(=O)Nc1ccc(Oc2ccccc2)cc1 | 90 µM
